Reference: ChEMBL document CHEMBL1121989, “Amino acid amide derivatives of 2-[3-(aminomethyl)-4H-1,2,4-triazol-4-yl]benzophenones, a novel class of annelated peptidoaminobenzophenones” (1982)

Assays:
Assay type in all cases: functional
[1] = organism: Mus musculus; assay: Antianxiety activity was determined by measuring the antagonism of foot shock induced fighting (taming) in mice
Outline: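 Male albino DS mice (20-24 g), oral dosing as arabic gum suspension. Paired mice under glass enclosure given foot shocks (5 Hz, 2 ms, DC 50 V); pairs with 15–20 fighting episodes in 3 min selected, five pairs per dose. Responses counted before and 60 min after dosing; ED50 = dose giving 50% inhibition, by regression analysis.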

[2] = organism: Mus musculus; assay: Muscle relaxation was determined by using rotatory drum (rotarod) in mice, activity is expressed as ED50 values
Outline: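 Male albino DS mice (20-24 g), groups of five, oral dosing in aqueous arabic gum. At 60 min placed on a 3 cm wooden rod turning at 5 rpm; animals falling off within 2 min counted. ED50 estimated by up and down method.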

[3] = organism: Mus musculus; assay: Anticonvulsant activity was determined as the degree of protection against convulsions induced by pentylenetetrazole in mice
Outline: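 Male albino DS mice (20-24 g), ten per group, dosed orally as arabic gum suspension. Challenged 60 min later with pentylenetetrazole 125 mg/kg sc; protection from convulsion and death scored over 2 h observation. ED50 (dose protecting 50%) estimated by probit method; 95% confidence limits given.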

[4] = organism: Mus musculus; assay: Sedative activity was determined by measuring the inhibition of spontaneous motor activity
[5] = organism: Mus musculus; assay: Sedative activity was determined by measuring the loss of the righting reflux induced by chlorprothixene in mice
Outline: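 Male albino DS mice (20-24 g), ten per group, given oral test drug (arabic gum suspension) combined with chlorprothixene 2 mg/kg ip; samples estimated 60 min after dosing.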

[6] = organism: Mus musculus; assay: Sedative activity was determined by measuring the loss of the righting reflux induced by thiopental sodium in mice
Outline: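 Male albino DS mice (20-24 g), ten per group, pretreated orally (arabic gum suspension), then given thiopental sodium 35 mg/kg iv. ED50 = dose producing 50% increase in duration of anesthesia, by regression analysis.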

| SMILES | ED50 [1] [mg/kg] | ED50 [2] [mg/kg] | ED50 [3] [mg/kg] | ED50 [4] [mg/kg] | ED50 [5] [mg/kg] | ED50 [6] [mg/kg] |
| --- | --- | --- | --- | --- | --- | --- |
| Cc1nnc(CNC(=O)CN)n1-c1ccc(Cl)cc1C(=O)c1ccccc1 | 3.02 | 3.94 | 0.38 | 4.25 | 0.94 | 0.72 |
| Cc1nnc(CNC(=O)CN)n1-c1ccc(Cl)cc1C(=O)c1ccccc1F | 0.28 | 1.84 | 0.09 | 1.52 | 0.16 | 0.25 |
| NCC(=O)NCc1nncn1-c1ccc(Cl)cc1C(=O)c1ccccc1 | 5.71 | 11.8 | 1.37 | 31.7 | 1.66 | 1.97 |
| Cc1nnc(CNC(=O)CN)n1-c1ccc(Cl)cc1C(=O)c1ccccc1Cl | 0.58 | 2.09 | 0.26 | 0.31 | 0.62 | 0.27 |
| Cc1nnc(CNC(=O)C(N)Cc2ccccc2)n1-c1ccc(Cl)cc1C(=O)c1ccccc1Cl (stereo not drawn) | 0.55 | 1.83 | 0.31 | 0.38 | 0.23 | 1.52 |
| NCC(=O)NCc1nnc(C2CC2)n1-c1ccc(Cl)cc1C(=O)c1ccccc1Cl | 2.34 | 18.7 | 0.88 | 1.5 | 0.49 | 4.94 |
| CN(C(=O)CNC(=O)CN)c1ccc(Cl)cc1C(=O)c1ccccc1 | 10.9 | 29.3 | 2.16 | 15.2 | – | 5.2 |
| Cc1nnc2n1-c1ccc(Cl)cc1C(c1ccccc1)=NC2 [ALPRAZOLAM] | 1.09 | 2.22 | 0.22 | 0.94 | 0.25 | 0.36 |
| Clc1ccc2c(c1)C(c1ccccc1)=NCc1nncn1-2 [ESTAZOLAM] | 2.62 | 5.44 | 0.52 | 3.09 | 6.22 | 2.32 |
| CN(C(=O)CNC(=O)CN)c1ccc(Cl)cc1C(=O)c1ccccc1Cl [LORZAFONE ANHYDROUS] | 3.2 | – | 0.56 | 1.4 | 2.59 | 0.8 |
| Cc1nnc2n1-c1ccc(Cl)cc1C(c1ccccc1Cl)=NC2 [TRIAZOLAM] | 0.4 | 0.83 | 0.039 | 0.054 | – | 0.18 |
